# High-throughput results as filed in PubChem.
# HCV core dimer – HCV core protein dimerization inhibition. TR-FRET GST/Flag-core106 dimerization, 1536-well. inhibition, % at 5 µM. 0.33% of 300,000 active. AID 1899;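 active = inhibition above the mean of all tested compounds plus 3 SD, set per screening campaign, cut at about 45% in these data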
#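 Assay system – GST-tagged and Flag-tagged HCV core protein residues 1-106 · Quantity – core106 proteins, GST 13.5 nM and Flag 17 nM · Benchmarks – unlabelled core106 and no-GST-core106 wells · Read-out basis – percent inhibition of core106 dimerization signal · Detection – time-resolved FRET, ex 340 nm, em 617 and 671 nm · Schedule – 4 h at 22.5 °C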
# HCV NS3 hel inh – blocks Hepatitis C virus NS3 helicase unwinding; NS3 helicase DNA unwinding, Cy5 molecular beacon fluorescence; inhibition, % at 10.9 µM; 0.56% of 290,000 active; AID 1800;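 active = inhibition above the mean of all tested compounds plus 3 SD, set per campaign, cut at about 35% in these data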;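 note: 0% = DMSO wells and 100% = thioflavine S control wells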
#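 Test system: hepatitis C virus NS3 helicase domain fragment enzyme. Also added: annealed dual-labelled DNA beacon duplex, ATP-started. Timing: 60 min unwinding reaction at 25 °C after ATP addition. Technique: Cy5 fluorescence. Measure: % inhibition of unwinding.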
# EBNA-1 inhibitor – blocks EBNA-1 binding to DNA | EBNA-1 DNA binding, fluorescence polarization | inhibition, % at 14.8 µM | 0.34% of 300,000 active | AID 1950; in the data active = inhibition above about 28%
# ZTA DNA inh – ZTA (EBV) inhibition in EBNA-1 counter-screen; 0.15% of 320,000 active; ZTA-DNA binding, fluorescence polarization; inhibition, % at 11 µM; in the data active = inhibition above about 33%
# Target sequence (P03206 whole entry, looked up): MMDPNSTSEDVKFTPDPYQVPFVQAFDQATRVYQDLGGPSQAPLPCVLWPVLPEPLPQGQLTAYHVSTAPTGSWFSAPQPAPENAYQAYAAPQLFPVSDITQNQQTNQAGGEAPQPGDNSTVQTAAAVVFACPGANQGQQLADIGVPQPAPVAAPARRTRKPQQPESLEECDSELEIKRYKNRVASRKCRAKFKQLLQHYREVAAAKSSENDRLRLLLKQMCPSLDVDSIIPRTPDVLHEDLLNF
# Active calls of the source: *; · = not tested or not shown; + = active, no number. Only some compounds are listed: those with a hit (about 1.2% of all), similar ones and a draw of the others.
SMILES,HCV core dimer,HCV NS3 hel inh,EBNA-1 inhibitor,ZTA DNA inh
C/C=C/C=C/C(=O)Nc1cccc(C2=NOC3(C2)C[C@H](C(N)=O)N(C(=O)CC(c2ccccc2)c2ccccc2)C3)c1 (stereo partly drawn),48*,·,1,-3
Cc1ccc(C)c(/C=C(\C(=O)O)c2ccc(S(=O)(=O)N3CCCCC3)s2)c1,57*,19,-1,-13
O=C(Nc1ccc(N2CCN(c3ccc(O)cc3)CC2)cc1)Oc1ccccc1,59*,-12,16,-5
O=C(CN1C(=O)/C(=C\C=C\c2ccccc2)SC1=S)Nc1ccc(F)cc1,41,20,0,-4
CCOc1cc(/C=N/NC(=S)Nc2ccccc2C(F)(F)F)ccc1OCC(=O)N1CCOCC1,5,-3,-10,-5
Cn1cccc1Cc1nnc(SCC(=O)Nc2ccccc2F)n1CCc1ccccc1,8,5,-3,1
COC(=O)/C=c1/s/c(=C(\C#N)C(=O)NCc2ccco2)n(-c2ccc(C)cc2)c1=O,57*,20,2,2
COc1ccc(NC(=O)CCN2CCC(C)CC2)cc1,-1,2,-20,-11
CN(C(=O)COC(=O)c1ccc2ccccc2n1)C1CCS(=O)(=O)C1 (stereo not drawn),0,-8,+,+
S=c1nc(SCc2ccccc2)[nH]c2ccccc12,65*,7,3,5
O=C(c1cc2cc([N+](=O)[O-])ccc2oc1=O)N1CCN(C2CCCCC2)CC1,-3,-5,-2,-2
Cc1ccc(NC(=O)CN2C(=O)N/C(=C/c3cc(C)n(-c4ccc(C(=O)O)cc4)c3C)C2=O)cc1,·,7,·,·
CCN(Cc1ccc(C#CCCO)cc1)CC1CCCN(CCc2cccc(F)c2)C1 (stereo not drawn),-6,-28,-10,-3
CN(C)c1ncc(C2=C(Cl)C(=O)C(N3CCCC3)=C(Cl)C2=O)s1,84*,30,1,11
Cc1ccc(-n2nc3c(=O)n(CC(=O)NC4CCCCC4)nc(C)c3c2C)cc1,-3,5,-6,-5
N/C(=N\OC(=O)CCn1cccc(C(F)(F)F)c1=O)c1ccc(Cl)cc1,0,5,5,6
N#Cc1cc(C(=O)c2cc(F)ccc2O)cn(-c2nccs2)c1=O,48*,22,0,12
O=C1NC(=S)N/C1=C/c1cccn1-c1ccc([N+](=O)[O-])cc1,59*,27,-1,4
Cc1ccc(NC2=C/C(=N\S(=O)(=O)c3cccs3)c3ccccc3C2=O)c(C)c1,52*,-7,-6,-8
COc1ccc(S(=O)(=O)N2CCCCCC2)cc1NC(=O)CN(C)Cc1ccc2c(c1)OCO2,·,·,·,15
Cc1nnc(N(Cc2ccco2)C(=O)c2cccc(C#N)c2)s1,-2,-3,1,-6
CCc1cc2c(=O)n(Cc3ccco3)c(SCC(=O)NCC3CCCO3)nc2s1 (stereo not drawn),-4,2,-10,-2
CCCCC1=CC2=C(c3ccco3)C(=O)C(C)(OC(=O)c3ccc(OC)cc3)C(=O)C2=CN1Cc1ccc2c(c1)OCO2 (stereo not drawn),55*,·,2,-5
CSc1ccc(C2C(C#N)=C(N)Oc3c2ccc(=O)c2c(C)oc(C)c32)cc1 (stereo not drawn),78*,29,-6,-6
CN(C)c1ccc(NC(=O)N2CCOCC2)cc1,-7,5,50*,62*
SMILES,HCV core dimer,HCV NS3 hel inh,EBNA-1 inhibitor,ZTA DNA inh
COc1cc2cc(Br)cc(Br)c2nc1C,63*,-2,21,-3
O=C1C=C(c2ccccc2)CC(c2cccs2)C1n1cnc([N+](=O)[O-])c1 (stereo not drawn),47*,12,-2,-4
Cc1ccc(C(=O)CSC2=C(C#N)C(c3ccco3)C3=C(CCCC3=O)N2)cc1 (stereo not drawn),8,23,-3,-23
CC(NCc1ccccc1Cl)C(=O)Nc1ccc(C#N)cc1 (stereo not drawn),-1,3,2,-3
CCN(CC(=O)Nc1ccc(OC)cc1)C(=O)CCS(=O)(=O)c1ccc(C)cc1,2,-15,4,9
Cc1cc(-c2csc(NC(=O)c3ccc(C#N)cc3)n2)c(C)n1Cc1ccccc1,52*,33,4,-14
COc1ccc(-c2cc(-c3ccc(OC)cc3)c(C#N)c(SC)n2)cc1,75*,2,3,-10
COC(=O)c1cc(C)nc2c1C(=O)C(=O)C=C2N1CCOCC1,36,-3,-1,57*
COc1ccc(C2Nc3cccc4cccc(c34)N2)cc1,-26,6,0,-1
C/C(=N\Nc1ccc(F)cc1F)c1ccc(F)cc1,54*,8,-7,6
Cc1c(C(=O)OCC(=O)Nc2ccc(S(N)(=O)=O)cc2)oc2c1ccc1ccccc12,17,5,72*,33*
O=C(c1cc(S(=O)(=O)N2CCN(c3ccccc3)CC2)ccc1Cl)N1CCCCCCC1,16,·,-3,15
N#CC1=C(N)OC2=C(CC/C2=C\c2ccccc2)C1c1ccccc1 (stereo not drawn),55*,30,5,17
COc1ccc2cc3c(N)nn(C(=O)c4ccc(Cl)c([N+](=O)[O-])c4)c3nc2c1,48*,11,8,4
O=C(Oc1ccc2c(c1)OCO2)c1cc2c(s1)CCC2,87*,21,-13,0
COc1cc(N2Cc3ccccc3C2)ccc1C=O,46*,2,-7,7
COc1cc([C@@H]2c3cc4c(cc3[C@@H](O)[C@@H](CO)[C@@H]2CO)OCO4)cc(OC)c1O[Si](C)(C)C(C)(C)C,0,·,-5,34*
O=C(O)CCCNc1cc(N2CCC3(CC2)OCCO3)c2noc3c2c1C(=O)c1ccccc1-3,-32,37*,93*,143*
CSc1nc(N(C)CCO)c2sc3nc(-c4ccco4)c4c(c3c2n1)CCC4,80*,19,15,8
CCN(CC)C(=O)C1c2ccccc2Oc2ccccc21,-5,7,6,-16
Cc1cccc(NC2=Nc3ccccc3N3C2=Nc2c(c(C)nn2-c2ccccc2)C3c2ccc(O)c(O)c2)c1 (stereo not drawn),46*,9,26,11
COc1ccc(N2Cc3cccc(C(=O)O)c3C2=O)cc1,48*,20,6,-3
O=C(Cc1ccccc1)NC(=S)Nc1ccc(OC(F)F)cc1,-5,6,-7,-29
O=C(NCC1CCCO1)C(=O)N/N=C/c1cccc(Cl)c1 (stereo not drawn),-4,-3,2,-2
Cc1ccc(-n2nnnc2SCC(=O)c2cc(C)n(CC3CCCO3)c2C)cc1 (stereo not drawn),-1,·,101*,-7
COc1ccc([C@H]2CC(=O)C=C(c3ccc(CNC(=O)OC(C)(C)C)cc3)C2)cc1,·,·,·,0
O=C1C2C3CCCC3=C3CCCC3C2C(=O)N1c1ccc(Cl)cc1 (stereo not drawn),52*,9,-7,20
COCCn1c(C)cc(C(=O)COC(=O)c2cc3c(s2)CCC3)c1C,79*,22,3,-13
COc1ccc(Cl)cc1C(=O)N1CCN(Cc2ccc3c(c2)OCO3)CC1,6,2,8,-17
COc1ccc(-c2cc(-c3ccccc3)nc(SCC(=O)Nc3nccs3)c2C#N)cc1,12,5,5,8
